Assay: Toxicity liver stage against HepG2, at 10uM
Type: cell-based
Set-up: test concentration 10 uM, cell line HepG2-A16-CD81EGFP
Conditions: human, HepG2-A16-CD81EGFP cells; read-out: INHIBITION
Method in brief: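 Uninfected HepG2-A16-CD81EGFP cells, 3 × 10^3 per well, 1536-well, plated on prespotted compound at 10 μM final, parasite-free screening media added to match infected plates; puromycin 10 μM positive, DMSO 0.5% negative; run in parallel with 48 h PbLuc assay at 37 °C, 5% CO2; viability by CellTiter-Glo luminescence, normalized to controls.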

| SMILES | cytotoxicity at 10 µM [%] |
| --- | --- |
| Cc1cc(C)n(-c2ccc3nnc(C)n3n2)n1 | 17.8 |
| CCc1ccc(OCCn2cccn2)cc1 | 8.95 |
| CCOc1ccc(C(=O)Nc2c(C)nc3cccc(C)n3c2=O)cc1 | 8.99 |
| COC(=O)CC(c1cccnc1)c1oc(C)cc(=O)c1O (stereo not drawn) | -0.191 |
| NC(=O)c1nc(CC(=O)Nc2cccc(C(F)(F)F)c2)no1 | 0.493 |
| O=S(=O)(NCC1(c2cccs2)CCOCC1)c1ccc2c(c1)OCCO2 | -1.64 |
| CC(C)NC(=O)C1CCC2(CCNCC2)C1 (stereo not drawn) | 7.18 |
| CC(=O)N1CCCC2(CCN(C(=O)c3nn(C)c4ccccc34)CC2)C1 | 2.26 |
| O=C(NCC1CC1)C1CCC2(CCN(C(=O)c3cccs3)CC2)O1 (stereo not drawn) | -0.979 |
| Cn1cc(CN2C[C@@H]3OCCN(CC4CCCC4)[C@@H]3C2)cn1 | -163 |
| CCn1ncc2c1C(COC)CN(Cc1nccs1)C2 (stereo not drawn) | 9.41 |
| CNC(=O)[C@H]1C[C@@H]2CN(C(=O)c3ccoc3)C[C@@H]2N1S(C)(=O)=O | -3.88 |
| O=S(=O)(c1ccc(F)cc1)N1CCCn2cnc(CN3CCCC3)c2C1 | 7.78 |
| O=C(Nc1ccccc1)C1CN(Cc2cccs2)CC12CCOCC2 (stereo not drawn) | 3.09 |
| COCCN1C(=O)C[C@@H]2[C@H]1CCN2C(=O)c1ccc[nH]1 | -1.34 |
| O=c1[nH]nc2c(S(=O)(=O)N3CCCCCC3)cccn12 | 2.1 |
| CCOC(=O)CC(c1ccc(OC)cc1)c1c(O)n[nH]c1C (stereo not drawn) | -0.244 |
| CC1=Nc2c(c(=O)[nH]n2C(C)C)C(c2cccs2)S1 (stereo not drawn) | 3.67 |
| Cc1cnc2c(c1NCc1ccncc1)c(=O)n(C)c(=O)n2C | -10.7 |
| COCCN1C[C@@H]2CN(c3ncccn3)C[C@@H]2C1=O | -11.9 |
| CCn1nc(C)c2ncnc(NCCn3cccn3)c21 | 7.73 |
| COc1c(C(=O)NCc2cccnc2)nnn1Cc1ccc(C)cc1 | 11.8 |
| Cc1n[nH]c(C)c1CCC(=O)N1CCC(O)(CN2CCN(C)CC2)C1 (stereo not drawn) | -6.13 |

| SMILES | cytotoxicity at 10 µM [%] |
| --- | --- |
| Oc1cc(-c2ccsc2)nc(C2CCN(Cc3ccncc3)CC2)n1 | -7.7 |
| Cc1cncnc1C1CCN(C(=O)CN(C)C)CC1 | -7.91 |
| Cn1cc(CN2CCCC(c3nc(O)cc(-c4cccs4)n3)C2)cn1 (stereo not drawn) | -5.89 |
| CCC1(CC)CC(=O)N(CC(O)c2ccc(F)cc2)C1=O (stereo not drawn) | -0.438 |
| CC(CN1CCOCC1)NC(=O)N1CCCC1 (stereo not drawn) | 0.651 |
| Cc1ccc(C)c(CN(CC(N)=O)C(C)C)c1 | 0.477 |
| COc1ccc(NCCC(=O)NCc2cccnc2N(C)C)cc1 | -2.06 |
| CCNC(=O)NCc1ccc(-n2ccc(C(F)(F)F)n2)cc1 | -4.7 |
| Cc1nc(C)c(C(C)NCc2c(C)nn(C)c2N(C)C)s1 (stereo not drawn) | -4.96 |
| CC(C)N(CC(N)=O)Cc1c(Cl)ccc2cccnc12 | 11.8 |
| O=C(NCC1(O)CCOCC1)c1ccn(-c2ccccc2F)n1 | -0.636 |
| Nc1nccnc1C(=O)NC1CCN(Cc2ccccc2)C1 (stereo not drawn) | 11.9 |
| NCC(CO)Cc1cccc(OC(F)(F)F)c1 (stereo not drawn) | 3.2 |
| CSc1ccc(NC(=O)Cn2cc(N)cn2)cc1 | 0.14 |
| O=c1ccc(S(=O)(=O)N2CCCC2)cn1CC1CCCCO1 (stereo not drawn) | -0.983 |
| O=C(C1CC(c2ccccc2)=NO1)N1CCCCc2ccccc21 (stereo not drawn) | 3.17 |
| CCc1nnc2n1CCN(C(=O)C(C)Oc1cccc(C#N)c1)C2 (stereo not drawn) | 0.855 |
| CC(=O)NCCCNC(=O)N1CCN(c2cc(F)ccc2F)CC1 | -5.14 |
| COc1ccccc1OCc1nc2cc3c(cc2c(=O)o1)OCCCO3 | 1.37 |
| O=C(NCC1CCC1)c1ccc(-n2ccnc2)nn1 | 2.18 |
| COc1cccc(CSc2nnc(C)n2CC(N)=O)c1 | 3.59 |
| CCC(C)(CNC(=O)Nc1nncs1)N1CCOCC1 (stereo not drawn) | -7.98 |
| CCN1CCOC(CNCc2ccc(OC)c(F)c2)C1 (stereo not drawn) | 1.79 |

| SMILES | cytotoxicity at 10 µM [%] |
| --- | --- |
| CNC(=O)CCN1CCN(C(C)c2ccc(Cl)cc2)CC1 (stereo not drawn) | -0.82 |
| CCOC(=O)NC(CNC(=O)c1cc(Cl)ccn1)CC(C)C (stereo not drawn) | 5.38 |
| Cc1ccc(CN(C)C(=O)CN2CCCC2c2cnn(C)c2)o1 (stereo not drawn) | -1.69 |
| CCC(COC)NC(=O)N1CCC(n2ccc(C(F)(F)F)n2)CC1 (stereo not drawn) | -12 |
| Cc1ccc(NC(=O)N2CCOC(C(N)=O)C2)cc1C(F)(F)F (stereo not drawn) | -146 |
| COc1ccc(CNCCc2cc(F)cc3c2OCOC3)cc1OC | -6.9 |
| CCN(C(=O)c1cc2c([nH]c1=O)CCCC2=O)C1CCCCC1 | -4.07 |
| Cc1n[nH]cc1CNC(C(=O)N1CCCCC1)c1ccccc1 (stereo not drawn) | 8.37 |
| CCN(CC)S(=O)(=O)CCNC(=O)c1cc2cccc(F)c2o1 | -3.12 |
| CCNC(=O)C1CCCN(Cn2nc(C(C)(C)C)ccc2=O)C1 (stereo not drawn) | 10.1 |
| Cc1csc(CNc2cnn(CC(C)C)c2)n1 | -6.63 |
| CCc1nc(C(=O)N2CC(C)CN(C)c3ccccc32)c[nH]1 (stereo not drawn) | -3.47 |
| Cn1cc(CNCCNc2ncc(Cl)cc2Cl)cn1 | -6.42 |
| CN(Cc1ccc2c(c1)OCO2)C(=O)C1CC(c2cccc(F)c2)=NO1 (stereo not drawn) | 10.7 |
| CCCn1nnnc1COc1cc(OC)ccc1C(N)=O | -4.42 |
| CNS(=O)(=O)c1cc(C(=O)N(C)Cc2sccc2C)c(C)o1 | -8.43 |
| CCn1ncc2c1NC(=O)C(C#N)C21CCCC1 (stereo not drawn) | -0.242 |
| CC(=O)N(C)CC(=O)Nc1cccc(N2CCN(CC3CC3)CC2)c1 | 1.75 |
| Cc1ccc2c(c1)OCCCC2NCc1nnc2n1CCCCC2 (stereo not drawn) | -7.89 |
| CN(Cc1cccc(Cl)c1)S(=O)(=O)N1CCOCC1 | -8.2 |
| COCCn1c2c(ccc1=O)CCN(C(=O)Cc1cccs1)CC2 | 1.44 |
| N#Cc1ccc(Nc2nc3c(s2)C(=O)CN(CC2CC2)C3)cc1 | -5.28 |
| CC(C)CCNC(=O)C(c1cccc(F)c1)N(C)C (stereo not drawn) | -5.77 |

| SMILES | cytotoxicity at 10 µM [%] |
| --- | --- |
| COC[C@@]12CC[C@@H](N3CCOCC3)C[C@H]1CCN(c1cnccn1)C2 | 4.76 |
| Cn1nnnc1SCCNC(=O)c1cccc2ccnn12 | -59.1 |
| Cc1ncsc1CCn1ccnc1-c1cc2n(n1)CCCNC2 | -0.434 |
| COc1cc(CN2CCCC2)ccc1OC12CCCN(CC1)C2 (stereo not drawn) | -2.87 |
| CN(Cc1ccccc1CN1CCCC1)C(=O)c1c(O)cccc1O | -5.84 |
| Cc1nc(C(=O)NCCS(=O)(=O)N2CCCC2)cs1 | 13.4 |
| CN(Cc1ccccn1)C(=O)c1cc(CN2CCC(O)CC2)on1 | 0.852 |
| CCn1c(CN(C)C)nnc1C1CCN(Cc2cnc(C)nc2)CC1 | 4.6 |
| Cc1ccc2c(c1)SCC(=O)N2CC(=O)N1CCCC1c1nccs1 (stereo not drawn) | 12.4 |
| O=C(O)[C@@H]1CN(C(=O)CCCc2ccc(F)cc2)C[C@H]1C1CC1 | 0.832 |
| CCC(CO)N(Cc1ccco1)C(=O)c1ccccc1NC (stereo not drawn) | 2.1 |
| CCN(Cc1cc(F)c(OC)c(Cl)c1)Cc1noc(CC(C)C)n1 | -2.84 |
| Cc1cnn(C(C)C2CC2)c1NC(=O)c1ncccc1O (stereo not drawn) | 7.4 |
| CCN(C)CC(=O)N1CCc2nc(NC)nc(C(=O)N3CCCC3)c2C1 | -120 |
| Cc1ccccc1N1CCCN(C(=O)c2nn(C)cc2Cl)CC1 | -4.78 |
| COc1ccc(-c2c[nH]c(C3CC(=O)N(CC(C)C)C3)n2)cc1 (stereo not drawn) | 5.35 |
| O=C1CCNC(=O)N1CC(=O)N1CCC1c1ccc(F)cc1 (stereo not drawn) | 7.46 |
| CNc1nc(C)c(C(=O)N2CCCCC2CCc2ccccc2)s1 (stereo not drawn) | 2.24 |
| Cn1cc(Cl)c(C(=O)N2CCCN(C3Cc4ccccc4C3)CC2)n1 | -4.86 |
| CC(C)n1cnnc1Cn1c(=O)ccc2ccccc21 | 5.62 |
| COCCc1noc(CN2CCC3(CCCO3)CCC2=O)n1 (stereo not drawn) | 5.35 |
| Cc1cccnc1CC(C)N(C)C(=O)c1ccoc1C (stereo not drawn) | -12.6 |
| COCCN1CCC(CN(CC2CCCO2)C(=O)CCNC(C)=O)CC1 (stereo not drawn) | -5.99 |

| SMILES | cytotoxicity at 10 µM [%] |
| --- | --- |
| Cc1ccc(C(=O)N2CCN(S(C)(=O)=O)CC2)cc1N1CCNC1=O | -5.07 |
| COCCN(C)C[C@@H]1CN(C(=O)c2ccoc2)C[C@@H]1CO | -18.4 |
| COCCCNC(=O)CN(C)C1CCCN(c2cccnn2)C1 (stereo not drawn) | -2.51 |
| Cc1ccsc1CNC(=O)N(C)Cc1cnn(C)c1 | -6.25 |
| CN1CCOC(CN(C(=O)CCCn2cccn2)c2nccs2)C1 (stereo not drawn) | -22.7 |
| CN1CC(C(=O)Nc2ccc(OCC(F)(F)C(F)F)nc2)CC1=O (stereo not drawn) | -8.64 |
| CC(C)(C(N)=O)N1CCN(C(=O)c2ccn(-c3cccc(Cl)c3)n2)CC1 | -13.3 |
| Cc1cnn(CC(=O)N2CCCN(c3ncccc3C#N)CC2)c1 | -4.37 |
| O=C(NCCOC1CCCCC1)c1ccc(-c2ccco2)[nH]c1=O | -8.08 |
| CN(Cc1cccc(F)c1)C(=O)CN1CCOC(Cn2cccn2)C1 (stereo not drawn) | -8.21 |
| CN(Cc1ccco1)C(=O)CN1CCCCC1Cn1cccn1 (stereo not drawn) | 2.91 |
| COCCNc1cc(C2CCCNC2)ccn1 (stereo not drawn) | -7.17 |
| CCOC(=O)[C@]12CCCN(Cc3nccs3)C[C@H]1CN(CCOC)C2 | 1.36 |
| O=C(c1ncccn1)N1C[C@H]2CCC[C@@]2(COc2ccccn2)C1 | 5.29 |
| c1cnc(N2CCC3(COCCN(CC4CCOCC4)C3)C2)nc1 (stereo not drawn) | -1.56 |
| CC(C)CN1CCc2c(CN(C)Cc3ccco3)cncc2C1 | 8.1 |
| CN1[C@@H](C(=O)NCC2CC2)C[C@H]2CN(Cc3ccsc3)C[C@H]21 | -0.213 |
| CCNc1nc2cn(-c3ccc(CC)cc3)c(=O)c-2c[nH]1 | -3.31 |
| CN1C(=O)[C@@H]2CC[C@H]1CN(c1ncnc3ccsc13)C2 | 0.636 |
| CNc1nc2cn(Cc3ccc(Cl)cc3)c(=O)c-2c[nH]1 | 8.93 |
| COC1C[C@@H]2CN(C(=O)c3cc4cccc(F)c4[nH]3)C[C@@H]2C1 (stereo partly drawn) | 1.51 |

From ChEMBL document CHEMBL4513216, “Probing the Open Global Health Chemical Diversity Library for Multistage-Active Starting Points for Next-Generation Antimalarials” (ACS Infect Dis, 2020)
